This passage reports MIC and Activity results from ChEMBL document CHEMBL1149558, “Synthesis of symmetrical C- and pseudo-symmetrical O-linked disaccharide analogs for arabinosyltransferase inhibitory activity in Mycobacterium tuberculosis” (Bioorg Med Chem Lett, 2007).

Molecules are shown by their SMILES. In brackets after ≈: the same amount, converted by molar mass. Activity calls are given as the source filed them. No cut-off for these calls is given here.

The test system of experiment [1] is Mycobacterium tuberculosis. Briefly: Antimycobacterial activity against Mycobacterium tuberculosis H37Ra. It is filed as functional. The gist of the method: (§1)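 Colorimetric broth microdilution against M. tuberculosis H37Ra (ATCC 25177) and M. avium NJ 211. Initial screen at 1.28 and 12.8 μg/mL. Activity was confirmed with […] dilutions at 16, 8 and 4 μg/mL to set the MIC.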

The test system of experiment [2] is Mycobacterium avium. Briefly: Antimycobacterial activity against Mycobacterium avium at 12.8 ug/mL. The class given is functional, organism-based. The gist of the method:
as §1

Experiment [3] deals with T1, Probable arabinosyltransferase A (Mycobacterium tuberculosis) (UniProt P9WNL9).
T1 sequence (whole entry): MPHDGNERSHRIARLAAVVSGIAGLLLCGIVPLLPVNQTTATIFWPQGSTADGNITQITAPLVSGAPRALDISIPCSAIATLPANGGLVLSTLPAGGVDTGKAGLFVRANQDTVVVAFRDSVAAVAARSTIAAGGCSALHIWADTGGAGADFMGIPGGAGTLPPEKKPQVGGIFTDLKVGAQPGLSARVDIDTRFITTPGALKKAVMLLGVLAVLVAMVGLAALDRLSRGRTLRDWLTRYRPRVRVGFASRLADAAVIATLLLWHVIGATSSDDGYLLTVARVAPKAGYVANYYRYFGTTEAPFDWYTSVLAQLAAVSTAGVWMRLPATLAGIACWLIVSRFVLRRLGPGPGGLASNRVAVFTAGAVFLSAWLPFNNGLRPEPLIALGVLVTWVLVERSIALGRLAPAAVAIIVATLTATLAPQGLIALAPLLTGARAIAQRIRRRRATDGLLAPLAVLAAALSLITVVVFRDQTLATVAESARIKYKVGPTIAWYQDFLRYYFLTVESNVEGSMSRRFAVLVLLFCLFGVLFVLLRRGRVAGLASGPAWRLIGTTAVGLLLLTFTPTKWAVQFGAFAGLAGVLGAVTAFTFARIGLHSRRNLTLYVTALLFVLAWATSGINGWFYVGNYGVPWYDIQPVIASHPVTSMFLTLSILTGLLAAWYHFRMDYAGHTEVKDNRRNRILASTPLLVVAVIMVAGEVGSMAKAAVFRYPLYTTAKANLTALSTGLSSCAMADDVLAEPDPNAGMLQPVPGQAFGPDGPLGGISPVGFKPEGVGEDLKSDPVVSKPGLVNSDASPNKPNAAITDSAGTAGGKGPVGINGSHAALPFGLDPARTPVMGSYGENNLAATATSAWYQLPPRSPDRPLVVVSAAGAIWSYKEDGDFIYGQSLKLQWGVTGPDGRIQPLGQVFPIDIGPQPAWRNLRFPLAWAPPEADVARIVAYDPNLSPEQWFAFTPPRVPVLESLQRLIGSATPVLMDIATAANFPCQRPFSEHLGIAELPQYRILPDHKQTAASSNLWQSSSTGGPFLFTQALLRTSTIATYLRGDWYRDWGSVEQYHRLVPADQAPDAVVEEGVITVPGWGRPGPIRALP
Briefly: Inhibition of Mycobacterium smegmatis arabinosyl transferase assessed as [14C]arabinofuranose incorporation at 3.6 mM. The conditions noted are these: Mycolicibacterium smegmatis. The gist of the method:
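Cell-free competition arabinosyltransferase acceptor assay with membranes and [14C]DPA as glycosyl donor. The read-out is inhibition of [14C]Araf incorporation into the α(1→5)-linked 1-O-octyl arabinofuranosyl disaccharide acceptor at 0.4 mM. Test compounds were run at 3.6 mM, and IC50 values were also derived.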

The test system of experiment [4] is Mycobacterium avium. Briefly: Antimycobacterial activity against Mycobacterium avium. The class given is functional. The gist of the method: as §1

What is called MIC is the lowest concentration that inhibits growth of the organism. `CC[C@@H](CO)NCCN[C@@H](CC)CO` [ETHAMBUTOL]: the MIC in experiment [1] is 2 µg/mL (≈ 9.79 µM).

The compound `CC(C)(C)[Si](C)(C)O[C@H]1[C@H](O[Si](C)(C)C(C)(C)C)[C@@H](CO[C@H]2O[C@H](CN=[N+]=[N-])[C@@H](O)[C@@H]2O)O[C@@H]1CN=[N+]=[N-]` returned an MIC in experiment [1] of 16 µg/mL (≈ 27.8 µM). Further, in the experiment with Mycobacterium avium [2], the result was inactive.

In the case of `O[C@@H]1[C@@H](OC[C@H]2O[C@H](CN(CC3CCCCC3)CC3CCCCC3)[C@@H](O)[C@@H]2O)O[C@H](CN(CC2CCCCC2)CC2CCCCC2)[C@H]1O`, the values for the MIC (in experiment [1]; with Mycobacterium avium [4]) were 8 µg/mL (≈ 11.8 µM) and 16 µg/mL (≈ 23.6 µM), respectively. Also, the result in experiment [3] was Active.

Turning to `CC(C)(C)[Si](C)(C)O[C@H]1[C@H](O[Si](C)(C)C(C)(C)C)[C@@H](CN(CC2CCCCC2)CC2CCCCC2)O[C@@H]1CO[C@H]1O[C@H](CN(CC2CCCCC2)CC2CCCCC2)[C@@H](O)[C@@H]1O`, the MIC in experiment [1] was > 12.8 µg/mL. Further, the result in the experiment on Mycobacterium avium [2] was inactive.

In the case of `O[C@H]1[C@H](O)[C@@H](CN(CC2CCCCC2)CC2CCCCC2)O[C@@H]1/C=C/[C@H]1O[C@H](CN(CC2CCCCC2)CC2CCCCC2)[C@@H](O)[C@@H]1O`, the MIC (in experiment [1]; with Mycobacterium avium [4]) was 8 µg/mL (≈ 11.9 µM) each time. For the same compound, in experiment [3], the outcome was Active.

For the compound `O[C@H]1[C@H](O)[C@@H](CN(CC2CCCCC2)CC2CCCCC2)O[C@@H]1CC[C@H]1O[C@H](CN(CC2CCCCC2)CC2CCCCC2)[C@@H](O)[C@@H]1O`, the MIC (in experiment [1]; with Mycobacterium avium [4]) was 16 µg/mL (≈ 23.6 µM) each time. For the same compound, the outcome in experiment [3] was Active.
